We go through one sequence from ChEMBL document CHEMBL1148403, “Platinum(IV) complex with adamantylamine as nonleaving amine group: synthesis, characterization, and in vitro antitumor activity against a panel of cisplatin-resistant cancer cell lines” (J Med Chem, 2004).

Assay [1] relates to HBL-100. Put plainly: Cytotoxicity against breast carcinoma HBL100 tumor cell lines. The assay is classed as functional, cell-based, Homo sapiens.
Assay [2] concerns HT-29. The assay can be described thus: Cytotoxicity against colon cancer HT-29 tumor cell lines. The assay is classed as functional, cell-based, Homo sapiens.
The subject of assay [3] is K562. The assay can be described thus: Cytotoxicity against chronic myelogenous leukemia K562 tumor cell lines. The assay is classed as functional, cell-based, Homo sapiens.
Assay [4] concerns A2780. Put plainly: Cytotoxicity against ovarian carcinoma A2780/cis90 tumor cell lines. The assay is classed as functional, cell-based, Homo sapiens.
The subject of assay [5] is MCF7. The assay can be described thus: Cytotoxicity against breast carcinoma MCF-7 tumor cell lines. The assay is classed as functional, cell-based, Homo sapiens.
In assay [6] the test system is A2780. Put plainly: Cytotoxicity against ovarian carcinoma A2780/cis tumor cell lines. The assay is classed as functional, cell-based, Homo sapiens. Put shortly:
(§1)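 Cisplatin-sensitive A2780 cells and the A2780/cis resistant subline were exposed continuously for graded times (24, 48 and 72 h). IC50 was determined at each exposure time. The resistant subline had been derived by gradual cisplatin treatment.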

For assay [7], the system named is A-427. Put plainly: Cytotoxicity against lung carcinoma A427 tumor cell lines. The assay is classed as functional, cell-based, Homo sapiens.
Assay [8] concerns HCT-116. The assay can be described thus: Cytotoxicity against colon cancer HCT116 tumor cell lines. The assay is classed as functional, cell-based, Homo sapiens.
The test system of assay [9] is B16. Put plainly: Cytotoxicity against mouse melanoma B16 tumor cell lines. The assay is classed as functional, cell-based.
Assay [10] relates to KG-1. Put plainly: Cytotoxicity against chronic myelogenous leukemia KG-1 tumor cell lines. The assay is classed as functional, cell-based, Homo sapiens.
Assay [11] has as its system HT-29. Put plainly: Cytotoxicity against colon cancer HT29N tumor cell lines. The assay is classed as functional, cell-based, Homo sapiens.
The subject of assay [12] is COR-L23. The assay can be described thus: Cytotoxicity against lung carcinoma COR-L23/CTR tumor cell lines. The assay is classed as functional, cell-based, Homo sapiens.
Assay [13] deals with ML-2. The assay can be described thus: Cytotoxicity against acute myelogenous leukemia ML-2 tumor cell lines. The assay is classed as functional, cell-based, Homo sapiens.
Assay [14] concerns A2780. The assay can be described thus: Cytotoxicity against ovarian carcinoma A2780 tumor cell lines. The assay is classed as functional, cell-based, Homo sapiens. Put shortly:
as §1

Consider CISPLATIN, for which the IC50 was 63 µM in assay [1]; 50 µM in assay [2]; greater than 80 µM in [3]; greater than 80 µM in assay [4]; 71 µM in assay [5]; 40 µM in [6]. The IC50 in [7] is 63 µM; in assay [8] it was greater than 80 µM; in assay [9] it was greater than 80 µM; in assay [10], 48 µM; in [11] it was greater than 80 µM; in assay [12], greater than 80 µM. Besides, the IC50 was greater than 80 µM in assay [13] and 4 µM in assay [14].
